What was measured:
[1] = molecular target: T1, hDAO (human diamine oxidase) (Homo sapiens, UniProt P19801); test: Inhibition of hDAO putrescine oxidation; format: biochemical; settings: for Mode of Inhibition: hDAO, putrescine oxidation, global nonlinear regression
T1 sequence (P19801 20-751): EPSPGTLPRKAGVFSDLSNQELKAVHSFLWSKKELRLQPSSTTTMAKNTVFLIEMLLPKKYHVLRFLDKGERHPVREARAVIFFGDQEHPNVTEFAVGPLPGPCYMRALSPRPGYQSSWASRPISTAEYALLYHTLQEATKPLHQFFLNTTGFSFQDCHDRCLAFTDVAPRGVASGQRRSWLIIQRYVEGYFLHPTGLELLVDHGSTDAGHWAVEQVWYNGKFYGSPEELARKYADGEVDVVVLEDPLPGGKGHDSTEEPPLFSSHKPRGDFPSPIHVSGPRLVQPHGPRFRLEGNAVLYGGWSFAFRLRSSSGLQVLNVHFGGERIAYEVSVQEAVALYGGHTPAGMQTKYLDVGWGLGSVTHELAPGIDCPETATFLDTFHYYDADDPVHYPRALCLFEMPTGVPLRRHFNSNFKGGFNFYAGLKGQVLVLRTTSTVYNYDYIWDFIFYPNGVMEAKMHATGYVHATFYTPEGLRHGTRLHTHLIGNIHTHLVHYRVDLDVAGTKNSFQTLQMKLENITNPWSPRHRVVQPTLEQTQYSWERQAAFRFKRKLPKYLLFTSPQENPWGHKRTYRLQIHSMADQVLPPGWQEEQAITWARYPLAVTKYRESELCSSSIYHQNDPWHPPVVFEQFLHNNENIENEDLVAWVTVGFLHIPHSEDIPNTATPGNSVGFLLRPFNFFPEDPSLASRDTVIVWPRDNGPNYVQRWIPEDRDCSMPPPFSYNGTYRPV

[2] = patients, intravenous treatment; ref [59], [73], [79]–[81]; cited from earlier work
hVAP-1 = molecular target: T2, hVAP-1 (Homo sapiens, UniProt Q16853); test: Inhibition of hVAP-1 amine oxidase activity; format: biochemical; settings: for Mode of Inhibition: hVAP-1
T2 sequence (Q16853 1-763): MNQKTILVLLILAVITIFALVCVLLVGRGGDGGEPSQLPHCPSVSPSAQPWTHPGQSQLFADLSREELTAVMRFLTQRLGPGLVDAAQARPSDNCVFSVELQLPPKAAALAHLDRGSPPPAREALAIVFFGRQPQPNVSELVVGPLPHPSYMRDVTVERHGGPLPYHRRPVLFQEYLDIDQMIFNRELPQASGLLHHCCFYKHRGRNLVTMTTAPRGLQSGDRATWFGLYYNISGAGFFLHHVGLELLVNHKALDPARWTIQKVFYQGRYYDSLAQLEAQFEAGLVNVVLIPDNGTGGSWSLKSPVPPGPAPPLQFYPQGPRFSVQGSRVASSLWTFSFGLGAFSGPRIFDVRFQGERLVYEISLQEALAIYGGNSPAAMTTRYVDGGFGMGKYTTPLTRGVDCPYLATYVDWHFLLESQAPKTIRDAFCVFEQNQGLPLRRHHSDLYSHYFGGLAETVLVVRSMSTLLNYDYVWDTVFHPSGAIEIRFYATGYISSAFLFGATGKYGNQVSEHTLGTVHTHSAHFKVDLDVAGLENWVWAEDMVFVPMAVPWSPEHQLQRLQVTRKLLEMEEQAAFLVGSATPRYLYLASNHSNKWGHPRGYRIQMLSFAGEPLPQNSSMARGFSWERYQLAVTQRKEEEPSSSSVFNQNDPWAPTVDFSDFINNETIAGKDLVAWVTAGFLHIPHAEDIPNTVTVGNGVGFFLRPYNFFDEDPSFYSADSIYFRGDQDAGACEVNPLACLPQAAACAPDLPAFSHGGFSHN
Procedure, shortened: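 Purified human VAP-1 was supplied as a gift. Activity was followed as benzaldehyde production at 250 nm over 5 min (ε 12,800 M⁻¹cm⁻¹) in 100 mM potassium phosphate, pH 7.2, at 37 °C, with and without test compound. Ki and mode came from global nonlinear regression, choosing the best-fitting competitive, uncompetitive, noncompetitive or mixed model.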

[3] = AIDS patients under pentamidine treatment; ref [72]–[78]; cited from earlier work

Compound | Ki [1] [µM] | Mode of Inhibition [1] | inhibition of hDAO, in words [1] | further results
NCCCCN [putrescine, 1,4-diaminobutane] | 2270 ± 140 |  |  | 
CN/C(=N/CCSCc1nc[nH]c1C)NC#N [Cimetidine] | 90 ± 14 | Mixed |  | 
N=C(N)c1ccc(OCCCCCOc2ccc(C(=N)N)cc2)cc1 [Pentamidine, 1,5-bis(4-amidinophenoxy)pentane] |  | mixed type/partial competitive inhibition | very potent inhibitors | Plasma concentration, lower end of range [2]: 25 ng/mL; Plasma concentration, lower end of range (molar) [2]: 43 nM; Plasma concentration, upper end of range [2]: 1.4 g/mL; Plasma concentration, upper end of range (molar) [2]: 2300 nM; Ki (hVAP-1): 1.1 ± 0.04 µM; Mode of Inhibition (hVAP-1): Noncompetitive; Mode of Inhibition (hVAP-1; listed as pentamidine): purely noncompetitive; AIDS patients with adverse side effects [3]: at least 70%
N=C(N)c1ccc(N=NNc2ccc(C(=N)N)cc2)cc1 [Berenil, 1,3-bis(4’-amidinophenyl)triazene] |  | Mixed | very potent inhibitors | Mode of Inhibition ([1]; listed as berenil): mixed type/partial competitive inhibition
Clc1cccc(Cl)c1N=C1NCCN1 [Clonidine] | 100 ± 8 | Mixed | weak inhibitor | 
NNC(=O)c1ccncc1 [Isoniazid] | 970 ± 50 | purely noncompetitive |  | 
